Reference: PubChem BioAssay AID1019 (Sanford-Burnham Center for Chemical Genomics, 2008)
Screen size: about 190,000 compounds; fewer than 10 were called active.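 Rule for the calls: active = over 50% inhibition of intestinal alkaline phosphatase at 20 µM in the single-dose screen; inactive = the rest.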 A selection follows.

test system: alkaline phosphatase, intestinal [Bos taurus]; assay: IAP enzyme activity blockers – biochemical, bovine IAP, CDP-star luminescence, selectivity assay for TNAP inhibitor project, primary screen (AID 1019); details: purified bovine IAP, 30 min, at 20 µM, stronger effect = higher value
Outline: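 Assay system: bovine IAP enzyme; medium: DEA buffer 100 mM, pH 9.8, with MgCl2 1.0 mM, ZnCl2 0.02 mM; doses: 20 µM single dose; incubation: enzyme reaction for 30 min at room temperature; detection: CDP-star luminescence signal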

inhibition, inactive:
Cc1ncoc1C(=O)N1CCCC(C(=O)c2ccc3c4c(cccc24)CC3)C1 (stereo unspecified) 8.3%, COC(=O)c1nc(NC(=O)c2ccc(F)cc2)n[nH]1 8.8%, CC1(C)CC(=O)c2cnc3nc4ccccc4n3c2C1 7.1%, CCOc1c(CNCc2ccc(C(=O)O)cc2)cccc1OC -5.7%, Cc1cc(C(C)(C)C)cc(S(=O)(=O)Nc2ccc(C(=O)O)cc2)c1C -15.7%, Cc1c(NC(=O)CSc2nnnn2-c2ccc(C(=O)O)cc2)c(=O)n(-c2ccccc2)n1C 6%, CC(C)(C)c1cnnn1-c1ccc([N+](=O)[O-])cc1 3.1%, CCCCCCCCCOC1OC(CO)C(O)C(O)C1NC(C)=O (stereo unspecified) -0.5%, COc1ccc(CCNC(=O)CN(c2ccccc2)S(C)(=O)=O)cc1 -4%, CCCc1nc2c([nH]1)C(c1cccnc1)C(C#N)=C(N)O2 (stereo unspecified) 8.5%, CC(OC(=O)CCc1nc(=O)c2ccccc2n1C)C(=O)NCc1ccc2c(c1)OCO2 (stereo unspecified) -9.4%, O=c1[nH]c(=S)[nH]c2[nH]c(=S)[nH]c12 18.7%, CC(C)N(Cc1nc(-c2ccc3c(c2)OCO3)no1)CC1CCC(=O)N1 (stereo unspecified) 2.1%, O=C(NC1CC1)c1ccc(-c2ccccc2)cc1 -4.4%, O=C(O)CSCC(=O)Nc1ccc(C(F)(F)F)cc1 3.8%, COc1cc(OC)cc(C(=O)NCC(=O)OCc2csc(-c3ccccc3)n2)c1 1.4%, CNc1nccc(-c2ccc(Cl)cc2)c1C#N -1.9%, O=C(c1ccc(C(F)(F)F)cc1)C1CCCN(C(=O)c2csnn2)C1 (stereo unspecified) 9.5%, CN1C(=O)/C(=C/c2ccco2)SC1=Nc1cccc(C(=O)O)c1 -5.3%, COC(=O)CCC(=O)N1CCCC(CO)(Cc2ccccc2)C1 (stereo unspecified) 6.2%, CCN(CC)CCN(C(=O)c1cccc([N+](=O)[O-])c1)c1nc2ccc(OC)cc2s1 4.9%, O=C(Nc1ccc([N+](=O)[O-])cc1)C1(c2ccccc2)CCOCC1 9.9%, Cc1noc(C)c1COc1cccc(C(=O)Nc2cccnc2)c1 -7.5%, CC(C)CCNC(=O)c1cccnc1Sc1ccccc1 -6.1%, Brc1ccc(C2CC(c3ccccc3)=Nc3ccccc3N2)cc1 (stereo unspecified) 7.5%, Cc1ccc(C)c(Cn2nnc3c(=O)[nH]c(C(=O)Nc4ccc(F)cc4)nc32)c1 2.7%, COc1ccccc1CN(C)C(=O)C1(c2ccc(Cl)cc2)CC1 11.2%, COCCNC(=S)Nc1cc(S(=O)(=O)N2CCOCC2)ccc1N1CCCCC1 -0.2%, COc1ccc(S(=O)(=O)N2CCN(C(=O)c3cc(C)oc3C)CC2)cc1 4.3%, Cc1ccc(NC(=O)c2oc3ccccc3c2C)c([N+](=O)[O-])c1 21.2%, Clc1ccc(-c2cc(C3CCNCC3)[nH]n2)c(Cl)c1 1%, COc1cccc(NC(=O)C(Sc2nnnn2C)c2ccccc2)c1 (stereo unspecified) -2.3%, CCC1SC(CC)C(=O)N(CC(=O)NC2CCCCC2)C1=O (stereo unspecified) 11.7%, O=C(CCc1[nH]c2ccccc2c1Sc1ccccc1)N(CCO)CCO 14.8%, Cc1ccc(S(=O)(=O)N(Cc2ccc(Cl)cc2)c2ccccc2C(=O)NCc2cccnc2)cc1 15.3%, O=C(C/C(=N\NC(=O)c1ccccc1Br)C(F)(F)F)c1cccs1 5.9%, Cc1ccc(C(=O)N2CCN(S(=O)(=O)N3CCOCC3)CC2)cc1 9%, CCc1cccc(C)c1NC(=O)COC(=O)Cc1ccsc1 -0.9%, O=C(CSc1nncs1)NC1CCCc2ccccc21 (stereo unspecified) -2.1%, Cc1ccc2nc(C)cc(N/N=C/c3ccc(F)cc3)c2c1 0.2%, O=C(COC(=O)Cn1cnc2ccccc2c1=O)NCC12CC3CC(CC(C3)C1)C2 12.5%, O=C1CCC(CCC(=O)N2CCCC(C(=O)c3ccc(Cl)cc3)C2)=NN1 (stereo unspecified) -3%, CCC(C)CN1CCC(CO)(Cc2ccccc2Cl)CC1 (stereo unspecified) -18.6%, COc1ccc(N2C(=O)C(Cc3ccccc3)NC2=S)cc1 (stereo unspecified) -2.9%, COc1ccc(-n2cnnc2SCC(=O)Nc2cccc([N+](=O)[O-])c2)cc1 8.1%, Cc1nc2scc(-c3cccs3)c2c(=O)n1N -37.2%, CCN(CC(=O)Nc1ccc(Cl)c(S(=O)(=O)N(C)C)c1)Cc1nc2ccccc2c(=O)[nH]1 -108%, COc1cc(C(=O)Nc2cc(C(F)(F)F)ccc2-n2cncn2)cc(OC)c1OC -1.7%, NS(=O)(=O)c1ccc(CCNC(=O)c2ccc(Cl)cc2[N+](=O)[O-])cc1 -14.5%, Cc1nc2ccccn2c1C(=O)NN=C1CCN(C)CC1 -6.8%, CC(=O)NNC1=Nc2ccccc2N(C)C(C)C1 (stereo unspecified) 26.5%, Clc1ccc(N/N=C/c2cccs2)nn1 -1.4%, Cc1cccc(CSc2ccc(-c3cccs3)nn2)c1 14.5%, COC(=O)c1c(NC(=O)c2c(Cl)cnn2C)sc(C)c1C 0.9%, O=C(NCc1cccs1)c1cc(-c2ccccn2)nc2ccc(Br)cc12 -9.8%, CC1CCN(C(=O)c2ccc(S(=O)(=O)Cc3cc(F)ccc3F)c([N+](=O)[O-])c2)CC1 18.6%, COc1ccc(CCN=C2SCC(=O)N2Cc2ccccc2)cc1OC 3.1%, COc1ccc(C(=O)NNC(=O)c2cc(C)[nH]n2)cc1 -38.6%, CCN(CC)CCN(C(=O)c1ccc(N2C(=O)CCC2=O)cc1)c1nc2cc3c(cc2s1)OCO3 -11.6%, CC(=O)Nc1ccc(C(=O)OCC(=O)Nc2ccc([N+](=O)[O-])cc2C(F)(F)F)cc1 34.7%, Cn1cc(CN2CCCCC2c2ccccn2)c(-c2ccc3c(c2)OCCO3)n1 (stereo unspecified) 6.3%
